The record followed here is ChEMBL document CHEMBL2157949 (J Med Chem, 2012).

Active and inactive are the calls of the source. No cut-off for these calls is given here. Where only a bound is given, the exact number is not on record here.

Assay [1] relates to IGROV-1. Nature of the assay: Growth inhibition of human IGROV1 cells endogenously expressing RFC/FRalpha/PCFT in presence of 60 uM adenosine incubated for 96 hrs by CellTiter-blue cell viability assay. The assay is classed as functional, cell-based. (Resazurin is reduced to fluorescent resorufin, in cell work by metabolically active cells.)
For assay [2], the system named is KB. Nature of the assay: Growth inhibition of human KB cells endogenously expressing RFC/FRalpha/PCFT incubated for 96 hrs by CellTiter-blue cell viability assay. The assay is classed as functional, cell-based.
The nature of assay [3]: Growth inhibition of Chinese hamster PC43-10 cells expressing reduced folate carrier incubated for 96 hrs by CellTiter-blue cell viability assay. Conditions: Cricetulus griseus, PC43-10, 96 h. Type of assay: functional, cell-based.
The target in assay [4] is T1, Proton-coupled folate transporter (Homo sapiens, UniProt Q96NT5).
T1 sequence (Q96NT5 whole entry): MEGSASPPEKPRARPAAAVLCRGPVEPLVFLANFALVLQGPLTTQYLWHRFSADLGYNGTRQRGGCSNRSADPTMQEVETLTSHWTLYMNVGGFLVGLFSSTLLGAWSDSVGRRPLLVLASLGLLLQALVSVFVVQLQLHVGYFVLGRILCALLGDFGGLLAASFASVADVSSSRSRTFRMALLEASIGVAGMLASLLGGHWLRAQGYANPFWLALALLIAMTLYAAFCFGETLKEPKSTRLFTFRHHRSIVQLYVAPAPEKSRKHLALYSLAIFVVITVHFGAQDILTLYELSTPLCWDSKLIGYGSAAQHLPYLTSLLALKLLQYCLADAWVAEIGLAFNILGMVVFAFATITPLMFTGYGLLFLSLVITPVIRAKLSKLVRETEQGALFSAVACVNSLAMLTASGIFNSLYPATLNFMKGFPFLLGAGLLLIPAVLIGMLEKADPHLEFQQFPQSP
Nature of the assay: Inhibition of [3H]MTX transport at human PCFT expressed in Chinese hamster R2 cells at pH 6.8 by Dixon plot. The assay is classed as cell-based. A digest of the protocol:
(§1)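 R2/hPCFT4 CHO cells grown in spinner flasks, resuspended in HBS at pH 6.8 or MES-buffered saline at pH 5.5. Uptake quenched with ice-cold DPBS and normalized to protein. Mean ± SE, n=4–8.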

The test system of assay [5] is KB. Nature of the assay: Inhibition of colony formation of human KB cells endogenously expressing RFC/FRalpha/PCFT incubated for 14 days by methylene blue staining based clonogenicty assay. The assay is classed as functional, cell-based. The following applies: 336 h.
Assay [6] in a line: Growth inhibition of Chinese hamster RT16 cells expressing human folate receptor alpha incubated for 96 hrs by CellTiter-blue cell viability assay. The assay is classed as functional, cell-based. The following applies: Cricetulus griseus, RT16, 96 h.
The subject of assay [7] is KB. Nature of the assay: Growth inhibition of human KB cells endogenously expressing RFC/FRalpha/PCFT in presence of folic acid incubated for 96 hrs by CellTiter-blue cell viability assay. Type of assay: functional, cell-based.
Assay [8] deals with KB. Nature of the assay: Growth inhibition of human KB cells endogenously expressing RFC/FRalpha/PCFT in presence of 320 uM 5-amino-4-imidazolecarboxamide incubated for 96 hrs by CellTiter-blue cell viability assay. The assay is classed as functional, cell-based.
The test system of assay [9] is IGROV-1. Nature of the assay: Growth inhibition of human IGROV1 cells endogenously expressing RFC/FRalpha/PCFT in presence of 10 uM thymidine incubated for 96 hrs by CellTiter-blue cell viability assay. Type of assay: functional, cell-based.
In assay [10] the test system is KB. Nature of the assay: Growth inhibition of human KB cells endogenously expressing RFC/FRalpha/PCFT in presence of 10 uM thymidine incubated for 96 hrs by CellTiter-blue cell viability assay. The assay is classed as functional, cell-based.
The subject of assay [11] is IGROV-1. Nature of the assay: Growth inhibition of human IGROV1 cells endogenously expressing RFC/FRalpha/PCFT in presence of 320 uM 5-amino-4-imidazolecarboxamide incubated for 96 hrs by CellTiter-blue cell viability assay. The assay is classed as functional, cell-based.
In assay [12] the target is T1, Proton-coupled folate transporter. Nature of the assay: Inhibition of [3H]MTX transport at human PCFT expressed in Chinese hamster R2 cells at pH 5.5 by Dixon plot. Type of assay: cell-based. In outline:
as §1

Assay [13] has as its system R2. Nature of the assay: Growth inhibition of Chinese hamster R2 cells expressing empty vector control incubated for 96 hrs by CellTiter-blue cell viability assay. The following applies: Cricetulus griseus, R2, 96 h.
In assay [14] the target is Folate receptor alpha (Homo sapiens) (UniProt P15328). The assay is classed as cell-based. Conditions: CHO.
Chain of Folate receptor alpha (Homo sapiens) (P15328 25-234 limits assumed): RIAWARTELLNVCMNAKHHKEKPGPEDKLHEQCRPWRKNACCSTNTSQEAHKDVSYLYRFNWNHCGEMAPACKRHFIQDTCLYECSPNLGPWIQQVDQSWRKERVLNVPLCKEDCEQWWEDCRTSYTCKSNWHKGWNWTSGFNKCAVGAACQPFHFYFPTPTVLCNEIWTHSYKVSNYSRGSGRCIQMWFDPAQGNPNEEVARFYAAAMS
For assay [15], the system named is KB. Nature of the assay: Growth inhibition of human KB cells endogenously expressing RFC/FRalpha/PCFT in presence of 50 nM leucovorin incubated for 96 hrs by CellTiter-blue cell viability assay. Type of assay: functional, cell-based. A digest of the protocol:
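KB cells in complete folate-free RPMI 1640 with 10% dialyzed FBS and LCV at 50 nM (versus the standard 2 nM), exposed to a range of antifolate concentrations for up to 96 h. Cell density read by CellTiter-blue fluorescence and normalized to drug-free cells. Representative data from experiments run in duplicate.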

Assay [16] deals with KB. Nature of the assay: Growth inhibition of human KB cells endogenously expressing RFC/FRalpha/PCFT in presence of 60 uM adenosine incubated for 96 hrs by CellTiter-blue cell viability assay. The assay is classed as functional, cell-based.
Assay [17] concerns R2. Nature of the assay: Growth inhibition of Chinese hamster R2 cells deficient in reduced folate carrier and human folate receptor alpha incubated for 96 hrs by CellTiter-blue cell viability assay. Type of assay: cell-based, Cricetulus griseus. The following applies: R2, 96 h.
Assay [18] deals with R2. Nature of the assay: Growth inhibition of Chinese hamster R2 cells expressing human PCFT incubated for 96 hrs by CellTiter-blue cell viability assay. Conditions: R2, 96 h. Type of assay: functional, cell-based, Cricetulus griseus. A digest of the protocol: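 R2/hPCFT4 CHO cells maintained beforehand in folate-free RPMI 1640 with dialyzed FBS, 25 nM LCV and G418. Assay: ~2500–5000 cells/well in folate-free RPMI 1640 (pH 7.2) with 25 nM LCV, 10% dialyzed FBS, antibiotics and L-glutamine, over a range of drug concentrations.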

The subject of assay [19] is IGROV-1. Nature of the assay: Growth inhibition of human IGROV1 cells endogenously expressing RFC/FRalpha/PCFT incubated for 96 hrs by CellTiter-blue cell viability assay. Conditions: IGROV-1, 96 h. The assay is classed as functional, cell-based.
A short description of assay [20]: Growth inhibition of Chinese hamster RT16 cells expressing human folate receptor alpha incubated for 96 hrs in presence of folic acid by CellTiter-blue cell viability assay. The assay is classed as functional, cell-based. The following applies: Cricetulus griseus, RT16, 96 h.
Assay [21] relates to IGROV-1. Nature of the assay: Growth inhibition of human IGROV1 cells endogenously expressing RFC/FRalpha/PCFT in presence of folic acid incubated for 96 hrs by CellTiter-blue cell viability assay. The assay is classed as functional, cell-based. The following applies: IGROV-1, 96 h.
Assay [22] addresses T2, Proton-coupled folate transporter (Homo sapiens) (UniProt Q96NT5).
T2 sequence (whole entry): T1 sequence (Q96NT5 whole entry)
Nature of the assay: Ratio of Ki for human PCFT at pH 6.8 to Ki for human PCFT at pH 5.5 by [3H]MTX transport assay.

The target in assay [23] is T3, Trifunctional purine biosynthetic protein adenosine-3 (Homo sapiens, UniProt P22102).
T3 sequence (P22102 whole entry): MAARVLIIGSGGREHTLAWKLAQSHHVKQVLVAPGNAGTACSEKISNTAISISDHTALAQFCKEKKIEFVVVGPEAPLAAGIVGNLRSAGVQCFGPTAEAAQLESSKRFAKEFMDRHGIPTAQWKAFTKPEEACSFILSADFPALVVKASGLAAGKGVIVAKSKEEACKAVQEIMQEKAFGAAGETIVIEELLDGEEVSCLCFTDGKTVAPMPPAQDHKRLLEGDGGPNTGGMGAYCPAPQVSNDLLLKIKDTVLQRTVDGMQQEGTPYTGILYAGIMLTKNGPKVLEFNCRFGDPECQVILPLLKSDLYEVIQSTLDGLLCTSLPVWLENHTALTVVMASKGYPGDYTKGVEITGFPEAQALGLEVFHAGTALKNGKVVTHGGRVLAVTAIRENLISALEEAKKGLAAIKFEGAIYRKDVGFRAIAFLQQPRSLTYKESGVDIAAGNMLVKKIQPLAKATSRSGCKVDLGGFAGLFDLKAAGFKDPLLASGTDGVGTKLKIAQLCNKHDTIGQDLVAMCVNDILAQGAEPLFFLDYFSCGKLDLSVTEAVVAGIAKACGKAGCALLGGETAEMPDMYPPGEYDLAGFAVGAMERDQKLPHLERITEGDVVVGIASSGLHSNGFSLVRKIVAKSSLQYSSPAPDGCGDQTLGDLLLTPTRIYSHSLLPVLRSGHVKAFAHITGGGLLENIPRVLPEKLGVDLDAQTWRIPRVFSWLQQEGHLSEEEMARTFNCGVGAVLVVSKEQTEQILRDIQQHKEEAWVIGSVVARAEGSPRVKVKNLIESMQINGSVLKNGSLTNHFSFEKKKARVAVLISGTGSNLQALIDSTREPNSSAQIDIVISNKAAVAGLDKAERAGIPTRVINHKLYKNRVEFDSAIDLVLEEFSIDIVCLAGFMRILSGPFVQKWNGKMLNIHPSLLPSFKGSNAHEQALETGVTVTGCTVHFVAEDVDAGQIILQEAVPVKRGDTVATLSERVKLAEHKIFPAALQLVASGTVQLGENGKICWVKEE
Nature of the assay: Inhibition of GARFTase in human IGROV1 cells assessed as reduction in [14C]glycine incorporation into [14C]formyl GAR incubated for 15 hrs in complete folate free RPMI medium in presence of 2 nM leucovorin. Type of assay: cell-based, IGROV-1.

For `Nc1nc2[nH]c(CCCCc3csc(C(=O)N[C@@H](CCC(=O)O)C(=O)O)c3)cc2c(=O)[nH]1`, the “growth inhibition (GI)” value in the assay with IGROV-1 [1], with KB [8], in the assay on IGROV-1 [11] and with KB [16] was “inactive” in each case. Further, the IC50 (in general, the point on the concentration scale where inhibition reaches its midpoint) in the assay on KB [2] was 0.17 nM; in assay [3], greater than 1000 nM; in the assay on KB [5] it was 0.39 nM; in [6] it was 2.54 nM; with KB [7], greater than 1000 nM; in the assay on R2 [13], greater than 1000 nM. Moreover, the IC50 with KB [15] was 3.4 nM; with R2 [17], greater than 1000 nM; with R2 [18] it was 41.5 nM; in the assay on IGROV-1 [19] it was 0.48 nM; in assay [20], greater than 1000 nM; in the assay with IGROV-1 [21], greater than 1000 nM. The Ki (in general, the equilibrium dissociation constant of an inhibitor or competing ligand from its target) was found to be 28100 nM in [4] and 390 nM in assay [12]. In addition, the “growth inhibition (GI)” value in the assay on IGROV-1 [9] and in the assay on KB [10] was “Active” in each case. The compound further gave a relative binding affinity (RBA) in assay [14] greater than 1.
For the compound `Nc1nc2[nH]c(CCCCc3cc(C(=O)N[C@@H](CCC(=O)O)C(=O)O)cs3)cc2c(=O)[nH]1`, the “growth inhibition (GI)” value in the assay on IGROV-1 [1], in the assay with KB [8], in the assay on IGROV-1 [11] and in the assay on KB [16] was “inactive” throughout. For the same compound, the IC50 in the assay on KB [2] was 0.27 nM; in assay [3], greater than 1000 nM; in the assay with KB [5] it was 0.16 nM; in [6], 2.6 nM; in the assay with KB [7], greater than 1000 nM; in the assay with R2 [13], greater than 1000 nM. Moreover, the IC50 in the assay with KB [15] is greater than 20 nM; in the assay on R2 [17], greater than 1000 nM; in the assay on R2 [18], 63.8 nM; with IGROV-1 [19] it was 1.4 nM; in assay [20], greater than 1000 nM; with IGROV-1 [21], greater than 1000 nM. Further, in [23], the IC50 is 2.03 nM. Besides, the Ki in assay [4] was found to be 30700 nM; in [12], 420 nM. The “growth inhibition (GI)” value in the assay with IGROV-1 [9] and in the assay on KB [10] was “Active” throughout. Also, the relative binding affinity (RBA) in assay [14] was greater than 1. Moreover, the Ratio Ki in [22] came out at 70.
